Measurements as given in ChEMBL document CHEMBL3853360, “Combined Interactions with I1-, I2-Imidazoline Binding Sites and α2-Adrenoceptors To Manage Opioid Addiction” (ACS Med Chem Lett, 2016).

Tests used:
[1] = molecular target: T1, Adrenergic receptor alpha-2 (Rattus norvegicus, UniProt P22086+P19328+P22909); assay: Displacement of [3H]-clonidine from alpha2-AR in rat brain cortical membranes after 45 mins by liquid scintillation counting; format: cell membranes
T1 sequence (P22086 whole entry): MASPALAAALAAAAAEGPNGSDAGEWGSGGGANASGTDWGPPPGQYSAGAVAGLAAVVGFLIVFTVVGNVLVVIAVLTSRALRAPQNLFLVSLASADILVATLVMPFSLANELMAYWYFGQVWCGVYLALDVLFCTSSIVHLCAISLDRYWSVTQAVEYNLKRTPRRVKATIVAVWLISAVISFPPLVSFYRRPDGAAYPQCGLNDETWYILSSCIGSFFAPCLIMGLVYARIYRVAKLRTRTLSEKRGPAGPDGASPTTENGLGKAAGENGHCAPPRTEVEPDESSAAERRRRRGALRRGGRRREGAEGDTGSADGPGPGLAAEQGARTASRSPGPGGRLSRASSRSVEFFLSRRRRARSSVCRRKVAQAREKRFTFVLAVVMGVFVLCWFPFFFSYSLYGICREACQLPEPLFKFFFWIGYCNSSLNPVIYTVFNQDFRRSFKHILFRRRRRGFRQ
T1 sequence (P19328 whole entry): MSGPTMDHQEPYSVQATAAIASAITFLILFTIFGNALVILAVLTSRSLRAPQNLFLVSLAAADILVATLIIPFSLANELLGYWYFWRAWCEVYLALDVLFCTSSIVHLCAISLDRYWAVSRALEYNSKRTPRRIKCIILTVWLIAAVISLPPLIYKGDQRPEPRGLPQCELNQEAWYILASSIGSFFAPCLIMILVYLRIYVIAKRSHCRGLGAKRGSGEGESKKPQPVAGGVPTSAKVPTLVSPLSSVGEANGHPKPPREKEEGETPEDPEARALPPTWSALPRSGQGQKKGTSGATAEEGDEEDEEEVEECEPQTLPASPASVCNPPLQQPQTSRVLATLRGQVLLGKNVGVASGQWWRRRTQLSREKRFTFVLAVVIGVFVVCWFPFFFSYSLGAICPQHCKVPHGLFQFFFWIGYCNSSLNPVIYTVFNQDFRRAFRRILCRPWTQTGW
T1 sequence (P22909 whole entry): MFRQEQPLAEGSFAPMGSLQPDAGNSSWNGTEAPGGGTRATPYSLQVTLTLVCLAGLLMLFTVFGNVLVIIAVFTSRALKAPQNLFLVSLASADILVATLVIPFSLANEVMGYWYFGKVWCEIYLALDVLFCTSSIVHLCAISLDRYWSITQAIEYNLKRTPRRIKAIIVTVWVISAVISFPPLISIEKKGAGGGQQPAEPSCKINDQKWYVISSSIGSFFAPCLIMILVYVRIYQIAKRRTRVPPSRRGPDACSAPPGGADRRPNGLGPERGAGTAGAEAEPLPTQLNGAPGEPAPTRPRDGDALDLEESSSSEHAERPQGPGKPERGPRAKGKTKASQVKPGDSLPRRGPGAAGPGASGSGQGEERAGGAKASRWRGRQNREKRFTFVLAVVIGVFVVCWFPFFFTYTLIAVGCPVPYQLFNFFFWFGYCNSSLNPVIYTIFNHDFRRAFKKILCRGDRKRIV

[2] = Displacement of [3H]idazoxan from I2 receptor imidazoline binding site in rabbit kidney membranes after 45 mins by […]; format: cell membranes, Oryctolagus cuniculus, Membrane
[3] = molecular target: T2, Alpha-2B adrenergic receptor (Homo sapiens, UniProt P18089); assay: Agonist activity at human alpha2b-AR expressed in CHO cells assessed as rate of acidification after 240 mins by cytosensor microphysiometric analysis; format: cell-based
T2 sequence (P18089 whole entry): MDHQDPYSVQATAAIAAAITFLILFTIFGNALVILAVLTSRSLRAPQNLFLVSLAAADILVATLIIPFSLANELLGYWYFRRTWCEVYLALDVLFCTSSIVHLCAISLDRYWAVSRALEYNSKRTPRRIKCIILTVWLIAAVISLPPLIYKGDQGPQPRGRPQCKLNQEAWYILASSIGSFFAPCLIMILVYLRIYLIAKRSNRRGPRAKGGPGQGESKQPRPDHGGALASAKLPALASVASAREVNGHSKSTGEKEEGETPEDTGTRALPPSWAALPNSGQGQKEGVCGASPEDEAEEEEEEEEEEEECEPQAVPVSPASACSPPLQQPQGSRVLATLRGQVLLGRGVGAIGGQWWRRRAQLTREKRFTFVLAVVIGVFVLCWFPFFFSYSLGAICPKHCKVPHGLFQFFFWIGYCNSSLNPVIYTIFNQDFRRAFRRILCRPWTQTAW
In short: (§1)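 Functional assay in CHO cells stably expressing a single human α2-AR subtype (α2A, α2B or α2C), read on a Cytosensor microphysiometer. Outputs are pEC50, intrinsic activity and, for antagonism, pKb. Intrinsic activity is expressed as a fraction of the full agonist (−)-noradrenaline, set at 1. Values are mean ± SEM of 3–5 separate experiments.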

[4] = molecular target: T3, Alpha-2C adrenergic receptor (Homo sapiens, UniProt P18825); assay: Agonist activity at human alpha2c-AR expressed in CHO cells assessed as rate of acidification after 240 mins by cytosensor microphysiometric analysis; format: cell-based; in short: as §1
T3 sequence (P18825 whole entry): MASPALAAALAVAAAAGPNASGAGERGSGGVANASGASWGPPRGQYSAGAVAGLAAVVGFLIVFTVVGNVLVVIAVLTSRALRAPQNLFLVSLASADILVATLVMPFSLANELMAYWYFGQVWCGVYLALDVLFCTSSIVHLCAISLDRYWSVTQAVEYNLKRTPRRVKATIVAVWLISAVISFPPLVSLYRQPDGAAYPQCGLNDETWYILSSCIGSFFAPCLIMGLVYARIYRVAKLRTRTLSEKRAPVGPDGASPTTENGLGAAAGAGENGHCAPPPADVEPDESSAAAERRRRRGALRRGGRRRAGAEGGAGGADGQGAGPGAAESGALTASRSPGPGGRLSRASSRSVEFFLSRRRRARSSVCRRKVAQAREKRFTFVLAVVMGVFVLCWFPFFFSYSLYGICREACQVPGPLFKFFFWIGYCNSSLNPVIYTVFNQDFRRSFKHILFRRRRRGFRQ

[5] = molecular target: T1, Adrenergic receptor alpha-2; assay: Displacement of [3H]-RX 821002 from alpha2-AR in Sprague-Dawley rat brain membranes after 30 mins by liquid scintillation counting; format: cell membranes, Membrane
In short: (§2)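 Radioligand competition binding with pKi determined by displacement. I1 sites: [125I]-p-iodoclonidine on rat kidney membranes. I2 sites: [3H]-2-BFI on rat brain membranes. α2-ARs: [3H]-RX821002 on rat brain membranes.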

Nischarin = Nischarin (Rattus norvegicus, UniProt Q4G017); assay: Displacement of [125I]-p-iodoclonidine from I1 receptor imidazoline binding site in Sprague-Dawley rat kidney cell membranes after 30 mins by liquid scintillation counting; in short: as §2
Sequence of Nischarin (Q4G017 whole entry): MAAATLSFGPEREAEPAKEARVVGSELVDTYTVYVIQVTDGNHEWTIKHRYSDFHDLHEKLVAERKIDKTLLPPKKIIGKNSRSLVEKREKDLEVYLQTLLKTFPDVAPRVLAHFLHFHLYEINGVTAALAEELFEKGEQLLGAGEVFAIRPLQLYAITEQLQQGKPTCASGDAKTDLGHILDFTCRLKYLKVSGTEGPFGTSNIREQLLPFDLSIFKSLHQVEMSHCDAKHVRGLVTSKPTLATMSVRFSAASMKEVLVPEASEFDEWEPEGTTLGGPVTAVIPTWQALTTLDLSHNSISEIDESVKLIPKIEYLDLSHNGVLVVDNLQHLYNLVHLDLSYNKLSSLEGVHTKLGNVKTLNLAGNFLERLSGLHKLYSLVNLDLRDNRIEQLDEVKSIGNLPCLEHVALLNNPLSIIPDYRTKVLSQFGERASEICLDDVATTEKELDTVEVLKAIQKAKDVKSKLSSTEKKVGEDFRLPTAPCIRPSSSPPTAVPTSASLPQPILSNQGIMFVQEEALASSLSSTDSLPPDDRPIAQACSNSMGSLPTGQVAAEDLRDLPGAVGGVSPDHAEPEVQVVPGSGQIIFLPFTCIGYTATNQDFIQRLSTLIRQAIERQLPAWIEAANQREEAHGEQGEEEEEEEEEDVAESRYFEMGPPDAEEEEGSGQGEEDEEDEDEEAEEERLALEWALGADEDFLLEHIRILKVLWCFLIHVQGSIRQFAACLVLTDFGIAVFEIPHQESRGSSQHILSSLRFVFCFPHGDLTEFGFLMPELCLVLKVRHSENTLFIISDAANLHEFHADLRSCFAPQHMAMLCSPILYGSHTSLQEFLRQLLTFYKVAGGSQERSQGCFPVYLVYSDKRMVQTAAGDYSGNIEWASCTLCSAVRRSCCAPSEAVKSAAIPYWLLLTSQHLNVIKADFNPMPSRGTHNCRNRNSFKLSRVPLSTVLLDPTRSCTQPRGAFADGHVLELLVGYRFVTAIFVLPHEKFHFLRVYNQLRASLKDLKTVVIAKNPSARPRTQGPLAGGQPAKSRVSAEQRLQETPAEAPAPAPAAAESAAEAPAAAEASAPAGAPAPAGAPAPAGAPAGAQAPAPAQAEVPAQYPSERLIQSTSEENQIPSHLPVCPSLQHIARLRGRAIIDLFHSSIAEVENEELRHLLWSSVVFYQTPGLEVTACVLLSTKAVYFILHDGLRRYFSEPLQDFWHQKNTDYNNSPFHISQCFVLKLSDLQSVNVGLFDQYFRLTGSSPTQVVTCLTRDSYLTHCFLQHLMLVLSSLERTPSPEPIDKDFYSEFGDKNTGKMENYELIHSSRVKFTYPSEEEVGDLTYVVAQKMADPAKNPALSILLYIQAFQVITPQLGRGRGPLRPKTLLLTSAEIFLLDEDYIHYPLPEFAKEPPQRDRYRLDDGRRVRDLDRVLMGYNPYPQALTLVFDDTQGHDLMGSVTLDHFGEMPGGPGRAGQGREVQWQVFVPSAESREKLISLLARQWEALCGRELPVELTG

[6] = molecular target: T4, Alpha-2A adrenergic receptor (Homo sapiens) (UniProt P08913); assay: Antagonist activity at human alpha2a-AR expressed in CHO cells assessed as inhibition of (-)-noradrenaline-induced acidification rate after 240 mins by cytosensor microphysiometric analysis; format: cell-based; in short: as §1
T4 sequence (whole entry): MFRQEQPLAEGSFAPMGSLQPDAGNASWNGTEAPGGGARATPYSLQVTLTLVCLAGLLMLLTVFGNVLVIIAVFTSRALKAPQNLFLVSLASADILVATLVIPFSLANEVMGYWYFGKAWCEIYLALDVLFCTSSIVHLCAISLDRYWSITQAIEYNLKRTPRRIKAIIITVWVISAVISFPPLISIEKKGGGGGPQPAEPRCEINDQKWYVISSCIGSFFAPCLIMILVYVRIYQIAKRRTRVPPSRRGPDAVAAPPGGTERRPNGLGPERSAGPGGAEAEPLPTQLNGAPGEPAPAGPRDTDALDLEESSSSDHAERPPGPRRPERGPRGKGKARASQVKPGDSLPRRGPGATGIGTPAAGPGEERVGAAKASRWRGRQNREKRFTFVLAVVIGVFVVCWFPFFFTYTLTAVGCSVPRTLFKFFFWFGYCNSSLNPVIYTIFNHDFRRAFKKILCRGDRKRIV

[7] = Displacement of [3H]-2-BFI from I2 receptor imidazoline binding site in Sprague-Dawley rat brain membranes after 30 mins by liquid scintillation counting; format: cell membranes, Membrane; in short: as §2
[8] = molecular target: T5, Alpha-2B adrenergic receptor (Homo sapiens) (UniProt P18089); assay: Agonist activity at human alpha2b-AR expressed in CHO cells assessed as rate of acidification after 240 mins by cytosensor microphysiometric analysis relative to (-)-noradrenaline; format: cell-based; in short: as §1
T5 sequence (whole entry): T2 sequence (P18089 whole entry)

[9] = molecular target: T6, Alpha-2C adrenergic receptor (Homo sapiens) (UniProt P18825); assay: Agonist activity at human alpha2c-AR expressed in CHO cells assessed as rate of acidification after 240 mins by cytosensor microphysiometric analysis relative to (-)-noradrenaline; format: cell-based; in short: as §1
T6 sequence (whole entry): T3 sequence (P18825 whole entry)

| pKi [1] | pKi [2] | EC50 [3] [nM] | EC50 [4] [nM] | pKi [5] | Ki (Nischarin) [nM] | pKb [6] | pKi [7] | Intrinsic activity [8] | Intrinsic activity [9] | SMILES |
| --- | --- | --- | --- | --- | --- | --- | --- | --- | --- | --- |
| < 6 | 8.72 | – | – | – | – | – | – | – | – | C(=C\c1ccccc1)/C1=NCCN1 [TRACIZOLINE] |
| – | – | 2510 | 158 | 6.79 | 3.98 | 6.77 | 7.85 | 0.5 | 0.8 | C=CCc1ccccc1NCC1=NCCN1 |
| – | – | – | – | < 6 | 97.7 | – | 8.08 | – | – | C(=C\c1ccccc1-c1ccccc1)/C1=NCCN1 |
